Measurements: PMC8842656 (Journal of Experimental Pharmacology, 2022)
Read-outs that look alike come from different tables or passages of the source.

What was measured:
[1] = Single dose pharmacokinetic study, oral gavage, blood by LC/MS/MS; format: in vivo, rat
Outline: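 Two groups of 6 Sprague-Dawley rats (3 males and 3 females each), 6–8 weeks old, received a single oral gavage of test compound at 500 or 1000 mg/kg, suspended in 2% carboxymethylcellulose. Blood was drawn at 5, 10, 15, 30, 45 min and 1, 2, 4, 6, 24 h. Compound was measured by LC/MS/MS, and t1/2, Tmax and Cmax were derived from mean (n=6) profiles.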

[2] = tested on: Sprague-Dawley (SD) rats; assay: 5-day maximum tolerated dose; format: in vivo, rat
Outline: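 Thirty Sprague-Dawley rats, 60–65 days old (276–300 g), viral-antibody free, formed 5 groups of 3 males and 3 females. They received 2% carboxymethylcellulose vehicle or test compound suspended in it at 50, 100, 500 or 1000 mg/kg/day by oral gavage once daily for 5 days. Mortality, body weight and food intake were monitored. Terminal hematology, clinical chemistry and necropsy followed, with control and high-dose organs sectioned. Two-tailed Student's t-test, p<0.05.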

[3] = Long-term; format: in vivo, rat; conditions: 100 mg/kg/day oral, day 28
Outline: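 Sprague-Dawley rats (3 males and 3 females) were dosed with test compound by oral gavage at 100 mg/kg/day for 28 days, suspended in 2% carboxymethylcellulose. On day 28 the animals were anesthetized and blood was sampled from 5 min to 24 h after dosing. Compound was quantified by LC/MS/MS, and Cmax and Tmax were taken from the mean (n=6) concentration-time profile.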

[4] = 500 mg/kg oral and 20 mg/kg i.v., blood at 2 and 6 hours; cited from earlier work
[5] = tested on: Sprague-Dawley (SD) rats; assay: 28-day toxicology evaluation within long-term PK study, oral gavage once daily; format: in vivo, rat; conditions: 100 mg/kg/day oral
Outline: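 Male and female Sprague-Dawley rats, 6–8 weeks old (250–350 g), 3+3 per group, received 2% carboxymethylcellulose vehicle or test compound suspended in it at 100 mg/kg/day by oral gavage for 28 days. Adverse events, body weight and daily food intake were tracked. Terminal hematology and serum biochemistry, gross necropsy, and histopathology of heart, lungs, liver, kidney, spleen and colon followed. Two-tailed Student's t-test versus vehicle, p<0.05.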

[6] = tested on: LPS-induced experimental periodontal disease; conditions: rats, oral, 28 days, doses 0, 1, 5, 10 and 30 mg/kg; cited from earlier work
[7] = humans, cited from earlier work
[8] = oral dose of 2g/kg; cited from earlier work
[9] = 50-1000 mg/kg/day oral, 5 days, both sexes
[10] = 28-Day PK Study, compared to placebo-treated controls

## O=C(/C=C/c1ccc(O)cc1)C(C(=O)/C=C/c1ccc(O)cc1)C(=O)Nc1ccccc1 [CMC2.24]
[1]; oral administration
  Serum half-life: 10 h
[1]; single oral dose 500 mg/kg
  Cmax in blood: 8 ng/mL
  Tmax: 0.75 h
[1]; single oral dose 1000 mg/kg
  Cmax in blood: 6.7 ng/mL
  Tmax: 0.75 h
[2]; [9]
  Daily food consumption and adverse events: no difference
  Mean body weight vs placebo treated controls: did not show significant differences
[2]; oral, one week of treatment
  Highest dose found safe (MTD not demonstrated): ≥ 1000 mg/kg
[3]
  Peak blood concentration (Cmax): 0.2 ng/mL
  Tmax: 4 h
[4]
  Bioavailability based on blood analysis: poor bioavailability
[5]; 28 days
  Adverse events: no adverse events were reported
[5]; 28 days, both sexes
  Mean body weight vs placebo treated controls: no significant differences
[5]; [10]
  Hematological & Serological parameters: No change observed
  Histology of organs (Heart, Lungs, Spleen, Liver, Kidney, Colon): Normal Histology Observed
[6]
  Minimum effective dose to inhibit inflammation and alveolar bone resorption: 1 mg/kg/day

## COc1cc(C=CC(=O)CC(=O)C=Cc2ccc(O)c(OC)c2)ccc1O [curcumin, 1,7-bis-(4-hydroxy-3-methoxyphenyl)-1,6-heptadiene-3,5-dione]
[7]; oral dose of 10 g/kg
  Cmax in serum: 50.5 ng/mL
  Time of Cmax: 4 h
[7]; oral dose of 12 g/kg
  Cmax in serum: 57.6 ng/mL
  Time of Cmax: 2 h
[8]
  Cmax: 1350 ± 230 ng/mL
  Time of Cmax: 0.75 h
